Results taken from ChEMBL document CHEMBL1123490, “Synthesis and biological activities of oligo(8-bromoadenylates) as analogues of 5'-O-triphosphoadenylyl(2'----5')adenylyl(2'----5')adenosine” (J Med Chem, 1986).

Tests used:
Mus musculus [1] = organism: Mus musculus; experiment: Compound measured for the stability in 20% mouse in L cell extracts in the presence of ATP at 40 min; type: functional, organism-based
Mus musculus [2] = organism: Mus musculus; experiment: Compound measured for the stability in 20% mouse in L cell extracts in the presence of ATP at 75 min; type: functional, organism-based
[3] = molecular target: T1, 2-5A-dependent ribonuclease (Mus musculus) (UniProt Q05921); experiment: (§1) Compound was tested for activation of RNase L by measuring concentration required for 50% inhibition of protein synthesis in mouse L cell extracts; type: cell-based
T1 sequence (whole entry): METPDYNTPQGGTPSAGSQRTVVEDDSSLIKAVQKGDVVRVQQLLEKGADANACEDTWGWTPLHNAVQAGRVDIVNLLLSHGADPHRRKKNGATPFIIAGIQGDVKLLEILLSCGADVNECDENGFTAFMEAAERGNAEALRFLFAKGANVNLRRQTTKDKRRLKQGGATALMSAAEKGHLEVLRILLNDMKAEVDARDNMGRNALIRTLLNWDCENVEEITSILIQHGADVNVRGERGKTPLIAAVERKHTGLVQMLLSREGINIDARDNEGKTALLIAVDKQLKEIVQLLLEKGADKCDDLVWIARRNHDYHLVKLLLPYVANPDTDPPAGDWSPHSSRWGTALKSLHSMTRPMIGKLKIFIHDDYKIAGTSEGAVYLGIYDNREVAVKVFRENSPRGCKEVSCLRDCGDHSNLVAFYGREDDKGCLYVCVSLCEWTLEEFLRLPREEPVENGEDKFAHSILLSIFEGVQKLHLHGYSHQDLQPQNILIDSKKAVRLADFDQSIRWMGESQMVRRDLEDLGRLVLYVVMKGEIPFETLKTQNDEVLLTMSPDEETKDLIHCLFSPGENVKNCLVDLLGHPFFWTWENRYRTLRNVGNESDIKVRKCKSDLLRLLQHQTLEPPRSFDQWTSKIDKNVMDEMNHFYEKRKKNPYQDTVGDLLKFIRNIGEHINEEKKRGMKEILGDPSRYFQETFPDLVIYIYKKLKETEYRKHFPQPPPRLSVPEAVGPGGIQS
Outline: (§2)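 Cell-free translation was run in mouse L cell extract programmed with EMCV RNA, with creatine kinase, amino acids and [3H]leucine added. At set times, aliquots were spotted onto filter disks presoaked in 15% trichloroacetic acid to measure incorporation. The value is the concentration giving 50% inhibition of protein synthesis.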

Mus musculus [4] = organism: Mus musculus; experiment: Compound measured for the stability in 20% mouse in L cell extracts in the presence of ATP at 12 hr; type: functional, organism-based
Mus musculus [5] = organism: Mus musculus; experiment: Compound measured for the stability in 20% mouse in L cell extracts in the absence of ATP at 0 min; type: functional
[6] = molecular target: T1, 2-5A-dependent ribonuclease (Mus musculus); experiment: Binding affinity against 2-5A-dependent RNase L in mouse L cell extract using ppp5'A2p5'A2'p5'A3'[32P]pCp as a radioactive probe; type: cell-free
Outline: (§3)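 Crude mouse L cell extract served as the RNase L source, with ppp5'A2'p5'A2'p5'A3'[32P]p5'Cp as the radioactive probe, in a competition binding assay on nitrocellulose. The value is the analogue concentration giving 50% displacement of the probe from the endonuclease–nitrocellulose complex.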

Mus musculus [7] = organism: Mus musculus; experiment: Compound measured for the stability in 20% mouse in L cell extracts in the presence of ATP at 0 min; type: functional, organism-based
[8] = molecular target: T2, 2-5A-dependent ribonuclease (Mus musculus, UniProt Q05921); experiment: as §1; type: cell-based
T2 sequence (Q05921 whole entry): T1 sequence (whole entry)

Mus musculus [9] = organism: Mus musculus; experiment: Compound measured for the stability in 20% mouse in L cell extracts in the absence of ATP at 90 min; type: functional
Mus musculus [10] = organism: Mus musculus; experiment: Compound measured for the stability in 20% mouse in L cell extracts in the presence of ATP at 220 min; type: functional, organism-based
Mus musculus [11] = organism: Mus musculus; experiment: Compound measured for the stability in 20% mouse in L cell extracts in the presence of ATP at 120 min; type: functional, organism-based
[12] = molecular target: T1, 2-5A-dependent ribonuclease (Mus musculus); experiment: Binding affinity against 2-5A-dependent RNase L in mouse L cell extracts using ppp5'A2p5'A2'p5'A3'[32P]pCp as a radioactive probe; type: cell-free; outline: as §3
[13] = molecular target: T2, 2-5A-dependent ribonuclease; experiment: (§4) compound was tested for activation of RNase L by measuring concentration required for 50% inhibition of protein synthesis in mouse L cell extracts; type: cell-based; outline: as §2
[14] = molecular target: T1, 2-5A-dependent ribonuclease (Mus musculus); experiment: as §4; type: cell-based; outline: as §2
Mus musculus [15] = organism: Mus musculus; experiment: Compound measured for the stability in 20% mouse in L cell extracts in the absence of ATP at 240 min; type: functional
Mus musculus [16] = organism: Mus musculus; experiment: Compound measured for the stability in 20% mouse in L cell extracts in the absence of ATP at 120 min; type: functional
Mus musculus [17] = organism: Mus musculus; experiment: Compound measured for the stability in 20% mouse in L cell extracts in the absence of ATP at 150 min; type: functional
Mus musculus [18] = organism: Mus musculus; experiment: Compound measured for the stability in 20% mouse in L cell extracts in the absence of ATP at 12 hr; type: functional
Mus musculus [19] = organism: Mus musculus; experiment: Compound measured for the stability in 20% mouse in L cell extracts in the absence of ATP at 30 min; type: functional
Mus musculus [20] = organism: Mus musculus; experiment: Compound measured for the stability in 20% mouse in L cell extracts in the presence ot ATP at 75 min; type: functional, organism-based
Mus musculus [21] = organism: Mus musculus; experiment: Compound measured for the stability in 20% mouse in L cell extracts in the presence ot ATP at 150 min; type: functional
Mus musculus [22] = organism: Mus musculus; experiment: Compound measured for the stability in 20% mouse in L cell extracts in the presence ot ATP at 40 min.; type: functional, organism-based
Mus musculus [23] = organism: Mus musculus; experiment: Compound measured for the stability in 20% mouse in L cell extracts in the presence ot ATP at 12 hr; type: functional, organism-based
Mus musculus [24] = organism: Mus musculus; experiment: Compound measured for the stability in 20% mouse in L cell extracts in the absence ot ATP at 240 min; type: functional, organism-based
Mus musculus [25] = organism: Mus musculus; experiment: Compound measured for the stability in 20% mouse in L cell extracts in the absence ot ATP at 40 min.; type: functional, organism-based
Mus musculus [26] = organism: Mus musculus; experiment: Compound measured for the stability in 20% mouse in L cell extracts in the absence ot ATP at 75 min; type: functional
Mus musculus [27] = organism: Mus musculus; experiment: Compound measured for the stability in 20% mouse in L cell extracts in the absence ot ATP at 12 hr; type: functional
Mus musculus [28] = organism: Mus musculus; experiment: Compound measured for the stability in 20% mouse in L cell extracts in the absence ot ATP at 0 min.; type: functional
Mus musculus [29] = organism: Mus musculus; experiment: Compound measured for the stability in 20% mouse in L cell extracts in the absence ot ATP at 150 min; type: functional
Mus musculus [30] = organism: Mus musculus; experiment: Compound measured for the stability in 20% mouse in L cell extracts in the presence of ATP at 0 min.; type: functional, organism-based

Nc1ncnc2c1nc(Br)n2[C@@H]1O[C@H](COP(=O)(O)O[C@@H]2[C@H](O)[C@@H](COP(=O)(O)O[C@@H]3[C@H](O)[C@@H](COP(=O)(O)OP(=O)(O)OP(=O)(O)O)O[C@H]3n3c(Br)nc4c(N)ncnc43)O[C@H]2n2c(Br)nc3c(N)ncnc32)[C@@H](O)[C@H]1O
Stability (Mus musculus [1]): 54% | Stability (Mus musculus [2]): 46% | Relative activity [3]: 0.015 | Stability (Mus musculus [4]): 0% | Stability (Mus musculus [5]): 48% | Activity [6]: 8e-09 | Relative ability [6]: 0.088 | Stability (Mus musculus [7]): 71% | IC50 [8]: 0.15 µM | Stability (Mus musculus [9]): 3% | Stability (Mus musculus [10]): 16% | Stability (Mus musculus [11]): 36%

Nc1ncnc2c1nc(Br)n2[C@@H]1O[C@H](COP(=O)(O)O[C@@H]2[C@H](O)[C@@H](COP(=O)(O)O[C@@H]3[C@H](O)[C@@H](COP(=O)(O)O[C@@H]4[C@H](O)[C@@H](CO)O[C@H]4n4c(Br)nc5c(N)ncnc54)O[C@H]3n3c(Br)nc4c(N)ncnc43)O[C@H]2n2c(Br)nc3c(N)ncnc32)[C@@H](O)[C@H]1O
Activity [12]: 3e-08 | Relative ability [12]: 0.023 | IC50 [13]: > 200 µM | Relative activity [14]: < 1e-05

Nc1ncnc2c1nc(Br)n2[C@@H]1O[C@H](COP(=O)(O)O[C@@H]2[C@H](O)[C@@H](COP(=O)(O)O[C@@H]3[C@H](O)[C@@H](COP(=O)(O)OP(=O)(O)O)O[C@H]3n3c(Br)nc4c(N)ncnc43)O[C@H]2n2c(Br)nc3c(N)ncnc32)[C@@H](O)[C@H]1O
Activity [12]: 3e-09 | Relative ability [12]: 0.23 | Stability (Mus musculus [1]): 87% | Stability (Mus musculus [2]): 71% | Relative activity [3]: 0.05 | Stability (Mus musculus [4]): 47% | Stability (Mus musculus [5]): 100% | Stability (Mus musculus [15]): 0% | Stability (Mus musculus [7]): 100% | Stability (Mus musculus [16]): 67% | IC50 [8]: 0.046 µM | Stability (Mus musculus [17]): 55% | Stability (Mus musculus [18]): 0% | Stability (Mus musculus [9]): 70% | Stability (Mus musculus [10]): 70% | Stability (Mus musculus [19]): 80%

Nc1ncnc2c1ncn2[C@@H]1O[C@H](CO[P@](=O)(O)O[C@@H]2[C@H](O)[C@@H](CO[P@](=O)(O)O[C@@H]3[C@H](O)[C@@H](CO[P@](=O)(O)O[P@@](=O)(O)OP(=O)(O)O)O[C@H]3n3cnc4c(N)ncnc43)O[C@H]2n2cnc3c(N)ncnc32)[C@@H](O)[C@H]1O
IC50 [8]: 0.0023 µM

Nc1ncnc2c1nc(Br)n2[C@@H]1O[C@H](COP(=O)(O)O[C@@H]2[C@H](O)[C@@H](COP(=O)(O)O[C@@H]3[C@H](O)[C@@H](CO)O[C@H]3n3c(Br)nc4c(N)ncnc43)O[C@H]2n2c(Br)nc3c(N)ncnc32)[C@@H](O)[C@H]1O
Activity [12]: 6e-07 | Relative ability [12]: 0.0012 | IC50 [13]: > 50 µM | Relative activity [14]: < 5e-05

Nc1ncnc2c1nc(Br)n2[C@@H]1O[C@H](COP(=O)(O)O[C@@H]2[C@H](O)[C@@H](COP(=O)(O)O[C@@H]3[C@H](O)[C@@H](COP(=O)(O)O[C@@H]4[C@H](O)[C@@H](COP(=O)(O)O)O[C@H]4n4c(Br)nc5c(N)ncnc54)O[C@H]3n3c(Br)nc4c(N)ncnc43)O[C@H]2n2c(Br)nc3c(N)ncnc32)[C@@H](O)[C@H]1O
Activity [12]: 4e-09 | Relative ability [12]: 0.18 | IC50 [13]: 0.7 µM | Relative activity [14]: 0.0033

Nc1ncnc2c1ncn2[C@@H]1O[C@H](COP(=O)(O)O[C@@H]2[C@H](O)[C@@H](COP(=O)(O)O[C@@H]3[C@H](O)[C@@H](COP(=O)(O)OP(=O)(O)OP(=O)(O)O)O[C@H]3n3cnc4c(N)ncnc43)O[C@H]2n2cnc3c(N)ncnc32)[C@@H](O)[C@H]1O
Relative activity [3]: 1

Nc1ncnc2c1nc(Br)n2[C@@H]1O[C@H](COP(=O)(O)O[C@@H]2[C@H](O)[C@@H](COP(=O)(O)O[C@@H]3[C@H](O)[C@@H](COP(=O)(O)O)O[C@H]3n3c(Br)nc4c(N)ncnc43)O[C@H]2n2c(Br)nc3c(N)ncnc32)[C@@H](O)[C@H]1O
Activity [12]: 2e-08 | Stability (Mus musculus [20]): 89% | Stability (Mus musculus [21]): 84% | Relative activity [3]: 0.0023 | Relative ability [6]: 0.035 | Stability (Mus musculus [22]): 99% | Stability (Mus musculus [23]): 53% | Stability (Mus musculus [24]): 76% | Stability (Mus musculus [25]): 88% | Stability (Mus musculus [26]): 82% | IC50 [8]: 1 µM | Stability (Mus musculus [27]): 22% | Stability (Mus musculus [28]): 100% | Stability (Mus musculus [29]): 77% | Stability (Mus musculus [30]): 100%

Nc1ncnc2c1nc(Br)n2[C@H]1O[C@@H](COP(=O)(O)O[C@H]2[C@@H](O)[C@H](COP(=O)(O)O[C@H]3[C@@H](O)[C@H](COP(=O)(O)O[C@H]4[C@@H](O)[C@H](COP(=O)(O)O[C@H]5[C@@H](O)[C@H](COP(=O)(O)O)O[C@@H]5n5c(Br)nc6c(N)ncnc65)O[C@@H]4n4c(Br)nc5c(N)ncnc54)O[C@@H]3n3c(Br)nc4c(N)ncnc43)O[C@@H]2n2c(Br)nc3c(N)ncnc32)[C@H](O)[C@@H]1O
Activity [12]: 3e-09 | Relative ability [12]: 0.23 | IC50 [13]: > 40 µM | Relative activity [14]: < 6e-05
